The text below walks through data of PubChem BioAssay AID822 (SRMLSC, 2007).

What is called EC50 is the concentration that produces a half-maximal response.

Structures are written as SMILES. Active and inactive are the calls of the source.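 The calls were made as follows: active = half-maximal effective dose for blocking growth of human endothelial cells at most 100 µM; inactive = the rest.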 Bounds are passed on as bounds.

This experiment concerns HUVEC proliferation, viability ATP luminescence. The experiment in a line: growth suppression of umbilical vein endothelial cells – cell-based, HUVEC, ATP luminescence, dose response (AID 822).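 Also: cells exposed to compound for 72 h before the ATP read.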 The procedure, abridged: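 Assay system: HUVEC primary endothelial cells, low passage (≤12); amount: 1250 HUVEC cells seeded per well; buffer or medium: EBM plus 2% FBS; read-out: percent viability relative to median untreated cell signal, EC50 via four-parameter fit; signal: luminescent ATP measurement with CellTiter-Glo reagent; schedule: 72 h exposure, 37 °C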
As to `Cc1oc(-c2ccc(Cl)cc2)nc1CN1CCC(C(=O)N2CCN(Cc3ccccc3)CC2)CC1`, the EC50 is 8.43 µM.

`Cc1nc2c(-c3ccccc3)c(C)[nH]n2c(=O)c1Cl`: the EC50 was 10.5 µM.

For the molecule `CCn1c(=O)cc(C(=O)OC)sc1=Nc1ccc(F)c(F)c1`, the EC50 is 11.7 µM.

As for `Cc1cc(NC(c2cccnc2)c2ccc3cccnc3c2O)no1` (stereo not drawn), the EC50 was 6.36 µM.

With `Cc1nn2c(NCCCN(C)C)c3c(nc2c1-c1ccccc1)CCC3`, the EC50 was 12.2 µM.

As for `Cc1nn(CC(=O)Nc2ccc3c(c2)oc2ccccc23)c(=O)c2ccccc12`, the EC50 was 6.25 µM.

For the molecule `CCOC(=O)c1c(OCC)[nH]c2c1cc(O)c1ccccc12`, the EC50 was 17.4 µM.

For `COC(=O)C1=C(C)N=c2s/c(=C3\C(=O)Nc4ccccc43)c(=O)n2C1c1ccccc1` (stereo not drawn), the EC50 was 6.31 µM.

With `CCc1cc(-c2[nH]ncc2-c2ccc3c(c2)OCO3)c(O)cc1O`, the EC50 is 7.97 µM.

On to `CCOC(=O)c1ccc(NC(=O)CCc2nc(-c3ccc(C)cc3)no2)cc1`, for which the EC50 was 16.5 µM.

On to `CC(C)OCCCN1C(=O)c2[nH]nc(-c3ccccc3O)c2C1c1cccc(Cl)c1` (stereo not drawn), for which the EC50 is 15.7 µM.

`O=C(CN1CCCC1)Nc1ccc(-c2nc3cc(NC(=O)CN4CCCC4)ccc3o2)cc1`: the EC50 is 18.9 µM.

For `Cc1ccc(C)c(C(C)NC(=O)C2C3CCC(O3)C2C(=O)O)c1` (stereo not drawn), the EC50 is 16.3 µM.

As to `Cn1c(=O)n(C)c2cc(C(=O)Nc3ccc4c(c3)OCO4)ccc21`, the EC50 is 11.6 µM.

Regarding `CCOC(=O)c1sc(NC(=O)CSc2nnnn2-c2ccc(C)c(C)c2)nc1C`, the EC50 is 6.65 µM.

`CC(C)c1ccc(C2C3CSCC=C3C(C#N)=C(N)C2(C#N)C#N)cc1` (stereo not drawn): the EC50 was 4.86 µM.

As for `CCn1c(SCC(N)=O)nnc1-c1ccc2[nH]c(C)c(C)c2c1`, the EC50 was > 10 µM (inactive).

Take `CN(c1ccccc1)S(=O)(=O)c1ccc(C(=O)Nc2nnc(-c3ccc(F)cc3)o2)cc1`: the EC50 is 1.74 µM.

Consider `CC(C)COC(=O)c1ccc2c(c1O)C(=O)c1ccccc1C2=O`, for which the EC50 is 3.11 µM.

For `CCOC(=O)c1c(C)[nH]c(C(=O)OC/C(O)=C(\C#N)c2nc3ccccc3[nH]2)c1C`, the EC50 was 11.6 µM.

With `Cc1ccc(-c2csc3ncnc(Sc4nnc(CN5CCCCCC5=O)o4)c23)cc1`, the EC50 was 5.55 µM.

`CC(=O)Nc1ccc(S(=O)(=O)N2CCN(c3nc(NC4CCCC4)c4ccccc4n3)CC2)cc1`: the EC50 was 4.96 µM.

As for `COc1ccc(N/N=C2/CCCCC2=O)cc1`, the EC50 was 3.51 µM.

In the case of `CCOc1ccc2nc(NC(=O)CN3CCC(n4nnc5cc(F)ccc54)CC3)sc2c1`, the EC50 was 8.42 µM.

Turning to `COC(=O)c1c(C)n(-c2ccc(C)cc2)c2ccc(O)cc12`, the EC50 is 18.6 µM.

With `COc1ccccc1-c1nnc2n1N=C(c1ccc(O)c(O)c1)CS2`, the EC50 is 0.847 µM.

For the molecule `C=CCOC(=O)C1=C(C)NC(SCC(=O)Nc2nccs2)=C(C#N)C1c1cccs1` (stereo not drawn), the EC50 was 6.19 µM.

For the molecule `Cc1cc(C)c2c(=O)n(CC(=O)NCCCN3CCN(c4ccccc4F)CC3)sc2n1`, the EC50 was 12.3 µM.

With `CCCCCCOC(=O)C(C#N)c1nc2ccccc2nc1N1CCN(C)CC1` (stereo not drawn), the EC50 is 10 µM.

In the case of `COc1ccc(-c2cc(C#N)nc(N3CCNCC3)n2)cc1`, the EC50 is 12.8 µM.

On to `COc1ccc(-c2cn3c(C)c(C(=O)Nc4cccc(NC(C)=O)c4)sc3n2)cc1`, for which the EC50 was 12.1 µM.

For `COc1cc(/C=C/c2ccc3cccc(OC)c3n2)c(OC(C)=O)c([N+](=O)[O-])c1`, the EC50 was 6.27 µM.

Take `COc1cc(/C=C(/C(=O)c2cccs2)c2nc3ccccc3[nH]2)cc(OC)c1O`: the EC50 is 1.99 µM.

With `Brc1ccc(-c2csc(NNC3=NCCCCC3)n2)cc1`, the EC50 is > 10 µM (inactive).

With `CS(=O)(=O)c1nc(-c2cccs2)cc(C(F)(F)F)n1`, the EC50 was 6.11 µM.

As for `CCCCC(=O)O[C@H]1CC[C@H]2[C@@H]3CCc4cc(O)ccc4[C@H]3CC[C@]12C`, the EC50 is 7.16 µM.

Regarding `Nc1c(C(=O)C2CC2)sc2nc(-c3cccs3)cc(C(F)(F)F)c12`, the EC50 was 8.07 µM.

Turning to `CCc1ccc(-c2nc(CN3CCC(C(=O)N4CCN(c5ccccc5)CC4)CC3)c(C)o2)cc1`, the EC50 was 4.09 µM.

On to `COC(=O)c1ccc2c(=O)n(Cc3ccco3)c(SCC(=O)Nc3ccccc3Cl)nc2c1`, for which the EC50 was 4.94 µM.

As for `Cc1cc(NC(=O)c2cc(-c3ccncc3)nc3c(C)cccc23)no1`, the EC50 was 6.87 µM.

With `CCCCCCCCOC(=O)C1=C(C)Nc2nnnn2C1c1cccs1` (stereo not drawn), the EC50 is 6.74 µM.

As to `Cc1ccc(S(=O)(=O)c2c(C)nn(C(C)(C)C)c2OC(=O)c2ccco2)cc1`, the EC50 was 12.1 µM.

As to `COc1ccc2cc3cc(C(=O)Nc4ccc5c(c4)OCO5)oc3nc2c1`, the EC50 is 4.64 µM.

As to `O=C1c2[nH]nc(-c3ccccc3O)c2C(c2cccc(Cl)c2)N1Cc1ccco1` (stereo not drawn), the EC50 was 11 µM.

Regarding `CC(C)(C)c1nn(-c2ccccc2)c2[nH]c(=O)c(CNCc3ccc4c(c3)OCO4)cc12`, the EC50 was 8.15 µM.

For `CCCOC(=O)c1ccc(Oc2c(-c3ccc(OC)cc3O)n[nH]c2C)cc1`, the EC50 is 9.48 µM.

As for `CCOC(=O)Cc1c(C)nc2c(-c3cccc(Br)c3)c[nH]n2c1=O`, the EC50 was 3.01 µM.

As for `CCn1cc(C(=O)NCCc2ccccc2)c(=O)c2cc(F)c(N3CCN(C)CC3)cc21`, the EC50 was 16.8 µM.

Take `COc1ccc2nc3oc(C(=O)N4CCN(c5ccccc5F)CC4)cc3cc2c1`: the EC50 is 15.5 µM.

On to `O=[N+]([O-])c1cccnc1N1CCC(c2cc(-c3cccc(C(F)(F)F)c3)n[nH]2)CC1`, for which the EC50 was 10.6 µM.

Turning to `COC(=O)CS(=O)(=O)c1nnc([C@H](Cc2ccccc2)NC(=O)OC(C)(C)C)o1`, the EC50 is 8.85 µM.

Turning to `COc1ccc2nc(Nc3nc(CSc4nnnn4-c4ccccc4)cc(=O)[nH]3)nc(C)c2c1`, the 50% effective concentration (EC50) was 4.49 µM.

In the case of `Cc1ccc2oc3c(c(=O)c2c1)C(c1cccc(Br)c1)N(Cc1ccco1)C3=O` (stereo not drawn), the EC50 was 19.9 µM.

Consider `Cc1cccnc1Nc1nc(-c2ccc(O)cc2O)cs1`, for which the EC50 was 10.3 µM.

Take `Cc1ccc2nc(NC(=O)CSc3ncnc4c3oc3ccccc34)sc2c1`: the EC50 was 5.79 µM.

Regarding `COc1ccc(OC)c(CCNC(=O)Cn2sc3nc(C)cc(C)c3c2=O)c1`, the EC50 is 12.1 µM.

As for `O=C(Nc1ccc2c(c1)OCO2)c1cc(C2CC2)on1`, the EC50 was 6.54 µM.

Turning to `Cc1nn(Cc2c(Cl)cccc2Cl)c(C)c1NC(=O)c1cc(C(C)C)on1`, the EC50 was 13.6 µM.

For the molecule `Cc1cccc(N2CCN(C(=O)Cn3sc4nc(C)cc(C)c4c3=O)CC2C)c1` (stereo not drawn), the EC50 was 12.4 µM.

`COc1ccc(C(C[N+](=O)[O-])c2c(-c3ccccc3)cc3ccccn23)cc1` (stereo not drawn): the EC50 is 11.1 µM.

`O=C(Nc1ccc(N2CCOCC2)cc1)Nc1ccc2nc(-c3ccco3)c(-c3ccco3)nc2c1`: the EC50 was 7.18 µM.

For `Cc1ccc(N=Nc2c(C)[nH][nH]c2=O)c(C)c1`, the EC50 was 7.59 µM.

With `c1ccc(-c2noc(-c3ccc4c(c3)OCO4)n2)nc1`, the EC50 was 2.47 µM.

On to `Oc1c(C(Nc2ccccn2)c2ccccn2)ccc2cccnc12` (stereo not drawn), for which the concentration giving a half-maximal response (EC50) was 17.8 µM.

For `COc1ccccc1-c1cc(C(=O)Nc2cc(C)n(Cc3ccc(Cl)cc3)n2)no1`, the concentration giving a half-maximal response (EC50) was 5.84 µM.

As to `CCCc1ccc(Oc2c(-c3ccc(O)c(C)c3O)n[nH]c2C)cc1`, the EC50 was 9.55 µM.

For `Cc1ccsc1/C=C/C1=Cc2c(sc(NC(=O)CSc3n[nH]c(N)n3)c2C#N)C(C)(C)C1`, the EC50 is 17.7 µM.

`Cc1ccc(/C=C/C(=O)c2ccccc2)cc1`: the EC50 was 17.1 µM.

As to `COc1ccc(O)c(-c2cc(-c3cccc(Br)c3)n[nH]2)c1`, the half-maximal effective concentration (EC50) is 10.8 µM.

As to `O=C(NCCC1=CCCCC1)C1CCN(Cc2cnn(-c3ccccc3)c2-n2cccc2)CC1`, the EC50 was 15.1 µM.

For `O=C1C2=C(NC(=S)NC2c2ccc(Cl)cc2)NC(c2ccc(Cl)cc2)N1c1ccc(Cl)cc1` (stereo not drawn), the EC50 is 5.96 µM.

Regarding `Cc1cc2c(N=O)c(NO)ccc2[nH]1`, the EC50 was 5.96 µM.

As to `Brc1ccccc1OCCCn1cnc2ccccc21`, the EC50 is 13.2 µM.

For `COc1ccc(-c2nnc(NC(=O)c3ccc(S(=O)(=O)N4CCCc5ccccc54)cc3)o2)cc1`, the EC50 was 2.96 µM.

For the molecule `CCCCS(=O)(=O)/C=C\C=C/S(=O)(=O)CCCC`, the EC50 was 5.04 µM.

For `CCSc1nnc(NC(=O)c2ccccn2)s1`, the EC50 is 1.81 µM.

`CCOC(=O)c1cc2c(N)c(C(=O)c3cc(C#N)c(SC)nc3C)sc2nc1C`: the EC50 is 5.27 µM.

For the molecule `Cc1cccc(NC(=O)Nc2cccc(Oc3c(F)c(F)c(F)c(F)c3F)c2)c1`, the EC50 is 15.3 µM.

As to `CCC(C)NC(=O)c1c(N)n(/N=C/c2cccnc2)c2nc3ccccc3nc12` (stereo not drawn), the EC50 was 12.6 µM.

Regarding `COc1ccc(C(=O)C(CN2CCOCC2)c2ccccc2)cc1` (stereo not drawn), the EC50 was 11.7 µM.

With `Cc1cc2c(cc1C)CSC(c1c(O)ccc3ccccc13)SC2`, the EC50 is 5.81 µM.

Take `CCOC(=O)COc1ccc(S(=O)(=O)NCCC2=CCCCC2)cc1`: the EC50 is 11.9 µM.

For the molecule `CC1(C)Cc2c(C#N)c(N3CCN(C(=O)c4ccco4)CC3)nc(Cc3ccccc3)c2CO1`, the EC50 was 7.74 µM.

Regarding `COc1c(F)c(F)c(C(=O)Nc2ccc(N3CCN(Cc4ccccc4)CC3)cc2)c(F)c1F`, the EC50 is 10.9 µM.

Regarding `COc1ccc(C(=O)C(CN2CCOCC2)c2ccccc2)cc1F` (stereo not drawn), the EC50 was 7.19 µM.

As to `CCN(CC)c1cc(C)c2cc(NC(=O)c3ccc(Br)o3)ccc2n1`, the EC50 was 11.3 µM.

On to `CCn1cc(C(=O)NCc2ccc3c(c2)OCO3)c(=O)c2cc(F)c(N3CCN(C(=O)c4ccco4)CC3)cc21`, for which the EC50 was 10.4 µM.

Consider `CC1=NOC(=O)/C1=C/c1ccc(-c2ccc(Cl)cc2)o1`, for which the EC50 was 4.06 µM.

Regarding `C=CCc1ccc(OCC(O)CN2CCC(Cc3ccccc3)CC2)c(OC)c1` (stereo not drawn), the EC50 was 9.81 µM.

Consider `CCCc1ccc(-c2cc(NC(=O)CSc3n[nH]c(N)n3)n(-c3ccccc3)n2)cc1`, for which the EC50 is 8.38 µM.

As to `Cc1nc2c(C(=O)NCCC(C)C)c[nH]n2c(=O)c1Cc1ccccc1F`, the EC50 is 7.02 µM.

In the case of `Clc1ccc(COC(Cn2ccnc2)c2ccc(Cl)cc2Cl)cc1` (stereo not drawn), the EC50 was 6.31 µM.

In the case of `Cc1ccc(-n2c(SCC(=O)Nc3ccc4c(c3)OCO4)nnc2-c2cccs2)cc1`, the EC50 is 8.21 µM.
